What was measured:
M9-ENL1 cells = assay: Cytotoxicity against M9-ENL1 leukemia cells; type: cell-based; conditions: for fold lower LC50 of C9 analog vs. C14-functionalized counterpart: 4, 6, 11 compared to 5, 7, 12
[1] = Human umbilical cord blood cell cytotoxicity test; type: cell-based; conditions: human, hUBC LC50, human umbilical cord blood cells, cell viability, mean ± SD (n = 3)
Outline: (§1)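 Fresh cord blood (within 48 h of collection) was separated on a Ficoll-Paque gradient and cultured without cryopreservation at 37 °C, 5% CO2, in serum-free Iscove's MDM with 20% BIT 9500, LDL and β-mercaptoethanol. Cells got ≥3 doses of test compound from DMSO stock for 24 h, were stained for CD45, CD34 and DAPI, and were analysed by flow cytometry. Viable CD34+CD45dim percentage was compared with vehicle.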

[2] = Solubility in buffered solutions at neutral pH; type: physicochemical
[3] = system: human umbilical cord blood cells (hUBC); assay: Human umbilical cord blood cell cytotoxicity test; type: cell-based; conditions: read-out: hUBC LC50; human umbilical cord blood cells, 24 h, cell viability, mean ± SD (n = 3)
Outline: as §1

## C=C1C(=O)O[C@H]2[C@H]1C[C@H](OC(C(=O)OCC)c1ccc(C(F)(F)F)cc1)/C(C)=C/CC[C@@]1(C)O[C@@H]21 (stereo partly drawn) [Compound 22, ethyl 2-(((3aR,5S,9aR,10aS,10bS,E)-6,9a-dimethyl-3-methylene-2-oxo-2,3,3a,4,5,8,9,9a,10a,10b-decahydrooxireno [2′,3′:9,10]cyclodeca[1,2-b]furan-5-yl)oxy)-2-(4-(trifluoromethyl)phenyl)acetate]
M9-ENL1 cells
  fold lower LC50 than the phenyl-containing counterparts (18, 19): 2- to 3 fold

## C=C1C(=O)O[C@H]2[C@H]1CC/C(C)=C/CC[C@@]1(C)O[C@@H]21 [PTL, parthenolide, reference compound]
[1]
  CC50 at 24 h: > 20 µM

## C=C1C(=O)O[C@H]2[C@H]1C[C@H](OC(=O)c1cn(C)c3ccccc13)/C(C)=C/CC[C@@]1(C)O[C@@H]21 [Compound 6, (3aS,5S,9aR,10aS,10bS,E)-6,9a-dimethyl-3-methylene-2-oxo-2,3,3a,4,5,8,9,9a,10a,10b decahydrooxireno [2′,3′:9,10] cyclodeca[1,2-b]furan-5-yl 1-methyl-1H-indole-3-carboxylate]
M9-ENL1 cells
  fold lower LC50 of C9 analog vs. C14-functionalized counterpart: 2- to 3 fold

## C=C1C(=O)O[C@H]2[C@H]1C[C@H](OC(C(=O)OCCN1CCOCC1)c1ccccc1)/C(C)=C/CC[C@@]1(C)O[C@@H]21 (stereo partly drawn) [Compound 27, 2-morpholinoethyl2-(((3aR,5S,9aR,10aS,10bS,E)-6,9a-dimethyl-3-methylene-2-oxo-2,3,3a,4,5,8,9,9a,10a,10b-decahydrooxireno[2′,3′:9,10]cyclodeca[1,2-b]furan-5-yl)oxy)-2-phenyl acetate]
M9-ENL1 cells
  fold reduction of activity compared to PTL: 3 to 5 folds
[2]
  solubility in buffered solutions: improved solubility

## C=C1C(=O)O[C@H]2[C@H]1C[C@H](OC(C(=O)OCc1ccccc1)c1ccccc1)/C(C)=C/CC[C@@]1(C)O[C@@H]21 (stereo partly drawn) [Compound 25b, benzyl 2-(((3aR,5S,9aR,10aS,10bS,E)-6,9a-dimethyl-3-methylene-2-oxo-2,3,3a,4,5,8,9,9a,10a,10b-decahydrooxireno [2′,3′:9,10]cyclodeca[1,2-b]furan-5-yl)oxy)-2-phenylacetate]
[3]
  CC50: > 5 µM

## C=C1C(=O)O[C@H]2[C@H]1C[C@H](OC(C(=O)OCC)c1ccccc1C(F)(F)F)/C(C)=C/CC[C@@]1(C)O[C@@H]21 (stereo partly drawn) [Compound 20, ethyl2-(((3aR,5S,9aR,10aS,10bS,E)-6,9a-dimethyl-3-methylene-2-oxo-2,3,3a,4,5,8,9,9a,10a,10b-decahydrooxireno [2′,3′:9,10]cyclodeca[1,2-b]furan-5-yl)oxy)-2-(2-(trifluoromethyl)phenyl)acetate]
M9-ENL1 cells
  fold lower LC50 than the phenyl-containing counterparts (18, 19): 2- to 3 fold

## C=C1C(=O)O[C@H]2[C@H]1C[C@H](OC(C(=O)OCc1ccccc1)c1ccccc1)/C(C)=C/CC[C@@]1(C)O[C@@H]21 (stereo partly drawn) [Compound 25a, benzyl 2-(((3aR,5S,9aR,10aS,10bS,E)-6,9a-dimethyl-3-methylene-2-oxo-2,3,3a,4,5,8,9,9a,10a,10b-decahydrooxireno [2′,3′:9,10]cyclodeca[1,2-b]furan-5-yl)oxy)-2-phenylacetate]
[1]
  CC50 at 24 h: > 5 µM

## C=C1C(=O)O[C@H]2[C@H]1C[C@H](OC(=O)c1ccc3ccccc3c1)/C(C)=C/CC[C@@]1(C)O[C@@H]21 [Compound 4, (3aS,5S,9aR,10aS,10bS,E)-6,9a-dimethyl-3-methylene-2oxo2,3,3a,4,5,8,9,9a,10a,10bdecahydrooxireno[2′,3′:9,10]cycl odeca [1,2-b]furan-5-yl 2-naphthoate]
M9-ENL1 cells
  fold lower LC50 of C9 analog vs. C14-functionalized counterpart: 2- to 3 fold

## C=C1C(=O)O[C@H]2[C@H]1CC/C(COCc1ccccc1)=C/CC[C@@]1(C)O[C@@H]21 [Compound 14, (3aR,9aR,10aS,10bS,Z)-6-((benzyloxy)methyl)-9a-methyl-3-methylene-3a,4,5,8,9,9a,10a,10b-octahydrooxireno[2′,3′:9,10] cyclodeca[1,2-b]furan-2(3H)-one]
M9-ENL1 cells
  fold lower cytotoxicity compared to C14-benzoylated counterpart: 2 fold

## C=C1C(=O)O[C@H]2[C@H]1CC/C(COC(C(=O)OCC)c1ccccc1C(F)(F)F)=C/CC[C@@]1(C)O[C@@H]21 (stereo partly drawn) [Compound 21, ethyl2-(((3aR,9aR,10aS,10bS,Z)-9a-methyl-3-methylene-2-oxo-2,3,3a,4,5,8,9,9a,10a,10b-decahydrooxireno[2′,3′:9,10]cyclodeca[1,2-b]furan-6-yl)methoxy)-2-(2-(trifluoromethyl)phenyl)acetate]
M9-ENL1 cells
  fold lower LC50 than the phenyl-containing counterparts (18, 19): 2- to 3 fold

## C=C1C(=O)O[C@H]2[C@H]1C[C@H](OC(C(=O)OCC)c1ccc(C(F)(F)F)cc1)/C(C)=C/CC[C@@]1(C)O[C@@H]21 (stereo partly drawn) [Compound 22a, ethyl 2-(((3aR,5S,9aR,10aS,10bS,E)-6,9a-dimethyl-3-methylene-2-oxo-2,3,3a,4,5,8,9,9a,10a,10b-decahydrooxireno [2′,3′:9,10]cyclodeca[1,2-b]furan-5-yl)oxy)-2-(4-(trifluoromethyl)phenyl)acetate]
[1]
  CC50 at 24 h: > 5 µM

## C=C1C(=O)O[C@@H]2[C@@H]1CC/C(COC(C(=O)OCC)c1ccc(C(F)(F)F)cc1)=C/CC[C@]1(C)O[C@H]21 (stereo partly drawn) [Compound 23b, ethyl 2-(((3aR,9aR,10aS,10bS,Z)-9a-methyl-3-methylene-2-oxo-2,3,3a,4,5,8,9,9a,10a,10b-decahydrooxireno[2′,3′:9,10]cyclodeca[1,2-b]furan-6-yl)methoxy)-2-(4-(trifluoromethyl)phenyl)acetate]
[3]
  CC50: > 5 µM

## C=C1C(=O)O[C@H]2[C@H]1CC/C(COC(C(=O)OCCN1CCOCC1)c1ccccc1)=C/CC[C@@]1(C)O[C@@H]21 (stereo partly drawn) [Compound 28, 2-morpholinoethyl 2-(((3aR,9aR,10aS,10bS,Z)-9a-methyl-3-methylene-2-oxo-2,3,3a,4,5,8,9,9a,10a,10b-decahydrooxireno [2′,3′:9,10]cyclodeca[1,2-b]furan-6-yl)methoxy)-2-phenylacetate]
M9-ENL1 cells
  fold reduction of activity compared to PTL: 3 to 5 folds
[2]
  solubility in buffered solutions: improved solubility

## C=C1C(=O)O[C@H]2[C@H]1C[C@H](OC(=O)c1cc(-c3ccc(Cl)cc3)on1)/C(C)=C/CC[C@@]1(C)O[C@@H]21 [Compound 11, (3aR,5S,9aR,10aS,10bS,E)-6,9a-dimethyl-3-methylene-2-oxo-2,3,3a,4,5,8,9,9a,10a,10b-decahydrooxireno[2′,3′:9,10] cyclodeca[1,2-b]furan-5-yl 5-(4-chlorophenyl)isoxazole-3-carboxylate]
M9-ENL1 cells
  fold lower LC50 of C9 analog vs. C14-functionalized counterpart: 2- to 3 fold

## C=C1C(=O)O[C@@H]2[C@@H]1CC/C(COC(C(=O)OCC)c1ccc(C(F)(F)F)cc1)=C/CC[C@]1(C)O[C@H]21 (stereo partly drawn) [Compound 23, ethyl 2-(((3aR,9aR,10aS,10bS,Z)-9a-methyl-3-methylene-2-oxo-2,3,3a,4,5,8,9,9a,10a,10b-decahydrooxireno[2′,3′:9,10]cyclodeca[1,2-b]furan-6-yl)methoxy)-2-(4-(trifluoromethyl)phenyl)acetate]
M9-ENL1 cells
  fold lower LC50 than the phenyl-containing counterparts (18, 19): 2- to 3 fold

## C=C1C(=O)O[C@H]2[C@H]1CC/C(COC(C(=O)OCCN1CCCC1)c1ccccc1)=C/CC[C@@]1(C)O[C@@H]21 (stereo partly drawn) [Compound 29, 2-(pyrrolidin-1-yl)ethyl 2-(((3aR,5S,9aR,10aS,10bS,E)-6,9a-dimethyl-3-methylene-2-oxo-2,3,3a,4,5,8,9,9a,10a,10b-decahydrooxireno[2′,3′:9,10]cyclodeca[1,2-b]furan-5-yl)oxy)-2-phenylacetate]
M9-ENL1 cells
  fold reduction of activity compared to PTL: 3 to 5 folds
[2]
  solubility in buffered solutions: improved solubility

— paper PMC5083853 (Bioorganic & medicinal chemistry, 2016)
